Experimental data: ChEMBL document CHEMBL1255462, “Antiviral activity of a small-molecule inhibitor of filovirus infection” (Antimicrob Agents Chemother, 2010)
Calls of active or inactive are those of the source. No cut-off for these calls is given here.

Tests used:
[1] = test system: Ebolavirus; assay: Antiviral activity against Ebola-like viruses infected in C57BL/6 mouse assessed as serum alkaline phosphatase at 10 mg/kg, ip after 24 hrs measured on 6 days postinfection; format: functional; details: route intraperitoneal
Procedure, shortened: (§1)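 C57BL/6 mice received 10 mg/kg i.p. in saline, or vehicle, 24 h postinfection. Five mice per group were sacrificed on days 2, 4 and 6. Serum was frozen at -70°C until all samples were collected, then assayed for ALT, AST and ALP (U/liter). Values are group means compared with vehicle.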

[2] = test system: Mus musculus; assay: Toxicity in Ebola-like viruses infected in C57BL/6 mouse assessed as mild hepatitis with hepatocellular necrosis at 10 mg/kg, ip single dose measured after 4 days; format: organism-based; design: dose 10 mg/kg, route intraperitoneal; details: in vivo, 96 h
[3] = test system: Ebolavirus; assay: Antiviral activity against Ebola-like viruses infected in C57BL/6 mouse assessed as serum aspartate aminotransferase at 10 mg/kg, ip after 24 hrs measured on 2 days postinfection; format: functional; details: route intraperitoneal; procedure, shortened: as §1
[4] = Cytotoxicity against human HEK293 cells after 72 hrs; format: cell-based
Procedure, shortened: (§2)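 Confluent monolayers were treated in triplicate with serially diluted compound at 0.0018 to 320 µM for 72 h. Viability was read by CellTiter Glo luminescence, and CC50 was determined.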

[5] = test system: Ebolavirus; assay: Antiviral activity against Ebola-like viruses infected in C57BL/6 mouse liver assessed as reduction in viral burden at 10 mg/kg, ip single dose; format: functional; details: route intraperitoneal
[6] = Cytotoxicity against human PBMC after 72 hrs; format: cell-based; details: PBMC (peripheral blood mononuclear cells)
[7] = test system: Ebolavirus; assay: Antiviral activity against Ebola-like viruses infected in C57BL/6 mouse assessed as serum aspartate aminotransferase at 10 mg/kg, ip after 24 hrs measured on 4 days postinfection; format: functional; details: route intraperitoneal; procedure, shortened: as §1
[8] = test system: Ebolavirus; assay: Antiviral activity against Ebola-like viruses infected in C57BL/6 mouse assessed as serum alkaline phosphatase at 10 mg/kg, ip after 24 hrs measured on 2 days postinfection; format: functional; details: route intraperitoneal; procedure, shortened: as §1
[9] = test system: Ebolavirus; assay: Antiviral activity against Ebola-like viruses infected in C57BL/6 mouse assessed as serum alanine aminotransferase at 10 mg/kg, ip after 24 hrs measured on 2 days postinfection; format: functional; details: route intraperitoneal; procedure, shortened: as §1
[10] = test system: Ebolavirus; assay: Antiviral activity against Ebola-like viruses infected in C57BL/6 mouse kidney assessed as reduction in viral burden at 10 mg/kg, ip single dose; format: functional; details: route intraperitoneal
[11] = test system: Ebolavirus; assay: Antiviral activity against Sudan ebolavirus expressing GFP in african green monkey Vero E6 cells after 48 hrs by standard plaque assay; format: functional, cell-based; details: Orthoebolavirus
[12] = test system: Mus musculus; assay: Toxicity in Ebola-like viruses infected in C57BL/6 mouse spleen assessed as mild lymphocytolysis at 10 mg/kg, ip single dose measured after 4 days; format: organism-based; design: dose 10 mg/kg, route intraperitoneal; details: in vivo, 96 h
[13] = test system: Marburgvirus; assay: Antiviral activity against Marburgvirus infected in BALB/C mouse assessed as protection against virus challenge at 5 mg/kg, ip administered 1 day postinfection; format: functional; details: route intraperitoneal
Procedure, shortened: (§3)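 Compound given once i.p. in 0.9% saline at day 1 postinfection, with vehicle-treated controls. Health and mortality recorded twice daily for 14 days. Animals surviving 14 days were scored as protected, and survival curves were compared by Kaplan-Meier analysis.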

[14] = test system: Ebolavirus; assay: Antiviral activity against Ebola-like viruses infected in C57BL/6 mouse assessed as serum alanine aminotransferase at 10 mg/kg, ip after 24 hrs measured on 6 days postinfection; format: functional; details: route intraperitoneal; procedure, shortened: as §1
[15] = test system: Ebolavirus; assay: Antiviral activity against Ebola-like viruses infected in C57BL/6 mouse spleen assessed as reduction in viral burden at 10 mg/kg, ip single dose; format: functional; details: route intraperitoneal
[16] = Cytotoxicity against MDCK cells after 72 hrs; format: cell-based, Canis lupus familiaris; details: dog; procedure, shortened: as §2
[17] = test system: Marburgvirus; assay: Antiviral activity against Marburgvirus infected in BALB/C mouse assessed as protection against virus challenge at 10 mg/kg, ip measured for 14 days; format: functional, organism-based; design: dose 10 mg/kg; procedure, shortened: as §3
[18] = Antiviral activity against Lake Victoria marburgvirus - Ci67 in overnight pretreated african green monkey Vero E6 cells at 10 uM after 48 hrs by standard virus yield reduction assay; format: functional; design: scale not given: the % may be the effect or the level left
[19] = Cytotoxicity against african green monkey Vero E6 cells after 72 hrs; format: cell-based; details: chlorocebus sabaeus; procedure, shortened: as §2
[20] = test system: Ebolavirus; assay: Antiviral activity against Zaire ebolavirus expressing GFP in african green monkey Vero E6 cells after 48 hrs by standard plaque assay; format: functional, cell-based
[21] = Cytotoxicity against human Hep2 cells after 72 hrs; format: cell-based, HEp-2; procedure, shortened: as §2
[22] = Antiviral activity against Lake Victoria marburgvirus - Ravn in overnight pretreated african green monkey Vero E6 cells after 48 hrs by standard virus yield reduction assay; format: functional, cell-based; details: Kenya, 1987, Vero
[23] = Antiviral activity against Lake Victoria marburgvirus - Ravn in overnight pretreated african green monkey Vero E6 cells at 25 uM after 48 hrs by standard virus yield reduction assay; format: functional; design: scale not given: the % may be the effect or the level left
[24] = test system: Ebolavirus; assay: Antiviral activity against Ebola-like viruses infected in C57BL/6 mouse assessed as serum alanine aminotransferase at 10 mg/kg, ip after 24 hrs measured on 4 days postinfection; format: functional; details: route intraperitoneal; procedure, shortened: as §1
[25] = Antiviral activity against Lake Victoria marburgvirus - Ci67 in overnight pretreated african green monkey Vero E6 cells after 48 hrs by standard virus yield reduction assay; format: functional
[26] = Cytotoxicity against human A549 cells after 72 hrs; format: cell-based; procedure, shortened: as §2
[27] = test system: Ebolavirus; assay: Antiviral activity against Ebola-like viruses infected in C57BL/6 mouse assessed as serum alkaline phosphatase at 10 mg/kg, ip after 24 hrs measured on 4 days postinfection; format: functional; details: route intraperitoneal; procedure, shortened: as §1
[28] = test system: Ebolavirus; assay: Antiviral activity against Ebola-like viruses infected in C57BL/6 mouse assessed as increase in mouse survival at 5 mg/kg, ip single injection; format: functional; details: route intraperitoneal; procedure, shortened: as §3
[29] = test system: Ebolavirus; assay: Antiviral activity against Ebola-like viruses infected in C57BL/6 mouse assessed as serum aspartate aminotransferase at 10 mg/kg, ip after 24 hrs measured on 6 days postinfection; format: functional; details: route intraperitoneal; procedure, shortened: as §1
[30] = test system: Ebolavirus; assay: Antiviral activity against Zaire ebolavirus expressing GFP in african green monkey Vero E6 cells at >=0.8 uM after 48 hrs by standard plaque assay; format: functional

SMILES: N=C(N)c1ccc2oc(/C=C/c3nc4cc(C(=N)N)ccc4[nH]3)cc2c1
- Activity [1]: 67 U/L
- Activity [2]: Toxic
- Activity [3]: 237 U/L
- CC50 at 72 h [4]: ≥ 50000 nM
- log10cfu [5]: 1
- CC50 at 72 h [6]: ≥ 50000 nM
- Activity [7]: 54 U/L
- Activity [8]: 57 U/L
- Activity [9]: 148 U/L
- log10cfu [10]: 1
- EC50 [11]: 420 nM
- EC90 [11]: 960 nM
- Activity [12]: Toxic
- Activity [13]: 40%
- Activity [14]: 87 U/L
- log10cfu [15]: 1
- CC50 at 72 h [16]: ≥ 50000 nM
- Activity [17]: Active
- Activity [18]: >90%
- CC50 at 72 h [19]: ≥ 50000 nM
- Activity [20]: Dose-dependent effect
- EC50 ([20]; Orthoebolavirus): 100 nM
- EC90 ([20]; Orthoebolavirus): 330 nM
- CC50 at 72 h [21]: ≥ 50000 nM
- EC50 [22]: 2500 nM
- Activity [23]: >99.9%
- Activity [24]: 23 U/L
- CC50 [25]: 2500 nM
- CC50 at 72 h [26]: ≥ 50000 nM
- Activity [27]: 65 U/L
- Activity [28]: 60%
- Activity [29]: 207 U/L
- inhibition (INH) [30]: >=0.8%
